Hits are enriched below; roughly 2.6% of the tested compounds scored in any of these assays.
Apaf-1 inh = blocks human Apaf-1 apoptosome activity; O14727; reconstituted apoptosome caspase-3 activity, DEVD-Rh110 fluorescence; inhibition, % at 20 µM; actives 0.71% (n = 330,000); AID 489030; active = inhibition of at least 40% at 20 µM
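Assay system – apoptosome proteins · Medium – Hepes buffer, pH 7.5 · Also added – cytochrome c with DEVD-Rh110 · Timing – 30 min compound preincubation, 50 min activation, room temperature · Detection – Rh110 fluorescence, excitation 480 nm, emission 540 nm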
PAD4 inh = inhibitors of human PAD4. actives 0.41% (n = 330,000). recombinant PAD4, RCA probe fluorescence polarization. AID 485272. inhibition, % at 6.36 µM. Q9UM07;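 active = percent inhibition above a cutoff equal to the mean of all tested compounds plus 3 SD, cut at about 15% in these data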
Target sequence (Q9UM07 whole entry, looked up): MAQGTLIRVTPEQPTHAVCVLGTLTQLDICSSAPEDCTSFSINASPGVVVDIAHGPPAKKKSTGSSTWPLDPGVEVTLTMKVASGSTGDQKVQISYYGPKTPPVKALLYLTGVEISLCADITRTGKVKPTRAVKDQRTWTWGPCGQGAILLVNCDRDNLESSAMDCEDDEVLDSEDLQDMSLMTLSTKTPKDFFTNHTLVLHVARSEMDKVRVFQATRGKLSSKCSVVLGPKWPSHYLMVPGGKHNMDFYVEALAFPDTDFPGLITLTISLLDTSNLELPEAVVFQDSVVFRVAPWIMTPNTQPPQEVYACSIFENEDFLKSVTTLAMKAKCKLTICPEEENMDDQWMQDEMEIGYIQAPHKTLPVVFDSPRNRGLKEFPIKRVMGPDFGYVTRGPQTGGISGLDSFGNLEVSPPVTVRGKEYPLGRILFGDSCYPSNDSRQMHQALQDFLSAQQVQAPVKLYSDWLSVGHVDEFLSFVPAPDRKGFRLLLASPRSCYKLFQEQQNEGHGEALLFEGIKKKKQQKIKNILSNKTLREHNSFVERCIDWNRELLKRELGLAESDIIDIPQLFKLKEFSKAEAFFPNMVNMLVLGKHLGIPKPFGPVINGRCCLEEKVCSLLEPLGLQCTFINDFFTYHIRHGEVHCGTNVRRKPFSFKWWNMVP
GSTO1 inh = blocks human GSTO1 in RBBP9 counter-screen; inhibition, % at 5.96 µM; recombinant GSTO1, activity-based probe fluorescence polarization; actives 1.1% (n = 300,000);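 active = inhibition above the campaign mean inhibition plus 3 SD, cut at about 35% in these data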
TDP2 absorb = TDP2 (human) inhibition, absorbance primary screen. O95551. recombinant TDP2, T5PNP hydrolysis, p-nitrophenol absorbance 415 nm. inhibition, % at 12.8 µM. actives 0.34% (n = 370,000). AID 720702;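 active = inhibition above the mean of all tested compounds plus 3 SD, set per campaign, cut at about 25% in these data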
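System – recombinant human TDP2 · Quantity – TDP2 enzyme at 120 nM final · Doses – single concentration, 12.8 µM nominal, with 1% DMSO · Incubation – 2 h at 37 °C · Measured by – epi absorbance of p-nitrophenol freed from T5PNP by hydrolysis · Read-out – % inhibition relative to enzyme-containing and enzyme-free wells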
PRMT1 inh = inhibitors of human PRMT1; Q99873; recombinant PRMT1, activity-based probe fluorescence polarization; inhibition, % at 2.79 µM; actives 1.3% (n = 370,000);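 active = inhibition above about 21% made by adding two undisclosed values, limit read from the data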
Hits are given with their value.

For O=C1CCC2c3[nH]c4ccccc4c3CCN12 (stereo unspecified) the results were TDP2 absorb inactive and PRMT1 inh inactive.
For COc1cc(C(=O)N2CCN(c3ccccc3O)CC2)ccc1OCC(=O)N1CCOCC1 the results were Apaf-1 inh inactive, PAD4 inh inactive, TDP2 absorb inactive and PRMT1 inh inactive.
CCCc1cc(NC(=O)CCl)n(-c2ccccc2)n1 was read as Apaf-1 inh inactive, PAD4 inh inactive, GSTO1 inh 101, TDP2 absorb inactive and PRMT1 inh inactive.
CC(=O)NN1C(=O)c2ccccc2NC1c1ccc([N+](=O)[O-])o1 (stereo unspecified) was read as Apaf-1 inh inactive, PAD4 inh inactive, GSTO1 inh inactive, TDP2 absorb inactive and PRMT1 inh inactive.
For O=C(CCl)Nc1ccccc1C(=O)NCc1ccccc1 the results were Apaf-1 inh inactive, PAD4 inh inactive, GSTO1 inh 86, TDP2 absorb inactive and PRMT1 inh inactive.
For Cc1cc2nc3c(=O)n(CCc4ccccc4)c(=O)[nH]c3nc2cc1N the results were Apaf-1 inh inactive, PAD4 inh inactive, GSTO1 inh 37, TDP2 absorb inactive and PRMT1 inh 109.
Screening O=C(COc1ccc2c3c(c(=O)oc2c1)CCCC3)N1CCN(c2ccc(F)cc2)CC1 returned Apaf-1 inh inactive, PAD4 inh inactive, GSTO1 inh inactive, TDP2 absorb inactive and PRMT1 inh inactive.
COC(=O)c1cccc(NC(=O)c2cc3ccccc3o2)c1 was read as Apaf-1 inh inactive, PAD4 inh inactive, GSTO1 inh inactive, TDP2 absorb inactive and PRMT1 inh inactive.
`COc1ccc(OC)c2sc(N(CCCN(C)C)C(=O)c3ccc(S(=O)(=O)N4CCc5ccccc5C4)cc3)nc12` gave Apaf-1 inh 55, PAD4 inh inactive and GSTO1 inh inactive.
`O=C(CN[C@@H](Cc1c[nH]c2ccccc12)C(=O)NCCc1c[nH]c2ccccc12)NC1CCCCC1` gave TDP2 absorb inactive and PRMT1 inh inactive.
For N#Cc1cccc(N=Cc2c(O)ccc3ccccc23)c1 the results were Apaf-1 inh inactive, PAD4 inh inactive, GSTO1 inh 37.9, TDP2 absorb inactive and PRMT1 inh inactive.
O=C(NCCN1C(=O)S/C(=C\c2ccc(OC(F)F)cc2)C1=O)C1=COCCO1 was read as Apaf-1 inh inactive, PAD4 inh inactive and GSTO1 inh inactive.
Screening CNC[C@H](Cc1ccccc1)NC[C@@H](Cc1cccc2ccccc12)NCCc1ccc(C)cc1 returned Apaf-1 inh 48, PAD4 inh inactive, GSTO1 inh inactive, TDP2 absorb inactive and PRMT1 inh inactive.
O=c1[nH]c(=O)c2[nH]c(=S)[nH]c2[nH]1 was read as TDP2 absorb inactive and PRMT1 inh 80.4.
Screening COC(=O)c1cc2c(c3c4ccccc4n(S(=O)(=O)c4cccc(C)c4)c13)C(=O)N(Cc1ccc(N(C)C)cc1)C2 returned TDP2 absorb inactive and PRMT1 inh 22.
For Cc1ccc(S(=O)c2snnc2C)cc1 (stereo unspecified) the results were Apaf-1 inh inactive, PAD4 inh inactive, GSTO1 inh inactive, TDP2 absorb inactive and PRMT1 inh inactive.
O=C(O)C1C2C=CC(C2)C1C(=O)NCc1ccccc1F (stereo unspecified) was read as Apaf-1 inh inactive, PAD4 inh inactive, GSTO1 inh inactive, TDP2 absorb inactive and PRMT1 inh inactive.
c1ccc(C[C@H]2CNCCN2CCCCC2CCCCC2)cc1 was read as Apaf-1 inh 49.4, PAD4 inh inactive, GSTO1 inh inactive, TDP2 absorb inactive and PRMT1 inh inactive.
O=C(CSc1nnc(-c2ccncc2)n1-c1ccc(Br)cc1)c1ccccc1 was read as TDP2 absorb inactive and PRMT1 inh inactive.
Screening CCOC(=O)C1(C(=O)OCC)COC(=O)C1CN1Cc2cc3ccccc3nc2C1 (stereo unspecified) returned TDP2 absorb inactive and PRMT1 inh 22.7.
`O=C(Cc1cccs1)OCC(=O)c1ccco1` gave Apaf-1 inh inactive, PAD4 inh inactive, GSTO1 inh inactive, TDP2 absorb inactive and PRMT1 inh inactive.
For CCOC(=O)c1ccc2c(c1)C1C=CCC1C(C(=O)OCC)N2 (stereo unspecified) the results were Apaf-1 inh inactive, PAD4 inh inactive, GSTO1 inh inactive, TDP2 absorb inactive and PRMT1 inh 22.7.
For Oc1ccc(N=Cc2ccc(O)c(O)c2)cc1 the results were Apaf-1 inh 75.0, PAD4 inh inactive and GSTO1 inh 87.9.
Screening COc1ccccc1N=Cc1c(C)[nH]n(-c2ccc(C)cc2C)c1=O returned Apaf-1 inh inactive, PAD4 inh inactive, GSTO1 inh inactive, TDP2 absorb inactive and PRMT1 inh inactive.
`Nc1c(S(=O)(=O)c2cccs2)c2nc3ccccc3nc2n1CCc1ccccc1` gave Apaf-1 inh 71, PAD4 inh inactive, GSTO1 inh inactive, TDP2 absorb inactive and PRMT1 inh inactive.
`COc1cc2c(c(OC)c1OC)C1(CCCCC1)CC2NS(=O)(=O)C(C)C` (stereo unspecified) gave TDP2 absorb inactive and PRMT1 inh inactive.
`COCc1cccc(-c2cc(C(=O)OC)c3n(c2=O)CCC3)c1` gave TDP2 absorb inactive and PRMT1 inh inactive.
Cc1ccc(Cc2c(-c3ccco3)nc3ccc(C)cn23)cc1 was read as TDP2 absorb inactive and PRMT1 inh 21.5.
CCc1ccc(NC(=S)Nc2cc(OC)c(NC(=O)C(C)C)cc2OC)cc1 was read as Apaf-1 inh inactive, PAD4 inh inactive, GSTO1 inh inactive, TDP2 absorb inactive and PRMT1 inh inactive.
`Cc1ccc(NC(=O)c2ccccc2NC(=O)c2cccs2)cc1` gave Apaf-1 inh inactive, PAD4 inh inactive, GSTO1 inh inactive, TDP2 absorb inactive and PRMT1 inh inactive.
`CN(CC(=O)Nc1ccc(F)cc1)C(=O)COC(=O)c1ccc(=O)n(Cc2ccccc2)n1` gave Apaf-1 inh inactive, PAD4 inh inactive, TDP2 absorb inactive and PRMT1 inh 136.
For CSCCC(NC(=O)COc1ccccc1)C(=O)N1CCCCC1 (stereo unspecified) the results were Apaf-1 inh inactive, PAD4 inh inactive, GSTO1 inh inactive, TDP2 absorb inactive and PRMT1 inh inactive.
CC1CCN(C2=NC(=O)N(c3ccc(Br)cc3)C(=O)C2)CC1 was read as TDP2 absorb inactive and PRMT1 inh inactive.

Source: PubChem BioAssay (several laboratories)
